# Experiments:
# Assay type in all cases: functional
# [1] = Antiinflammatory activity assessed as inhibition of heat-induced albumin denaturation after 20 mins by spectrophotometric method
# How it was run: (§1)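 Bovine albumin fraction as a 1% aqueous solution, with test agent at 0.5−10 μM, adjusted to pH 6.3 with 1 N HCl. Incubated 20 min at 37 °C, then heated 20 min at 51 °C. After cooling, turbidity read at 660 nm. % inhibition = [(A0 − A1)/A0] × 100 versus control absorbance. Diclofenac sodium as reference.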
# [2] = Antiinflammatory activity assessed as inhibition of heat-induced albumin denaturation at 10 uM after 20 mins by spectrophotometric method relative to control; how it was run: as §1
# [3] = Antiinflammatory activity assessed as inhibition of heat-induced albumin denaturation at 1 uM after 20 mins by spectrophotometric method relative to control; how it was run: as §1
# [4] = Antiinflammatory activity assessed as inhibition of heat-induced albumin denaturation at 5 uM after 20 mins by spectrophotometric method relative to control; how it was run: as §1
# [5] = Antiinflammatory activity assessed as inhibition of heat-induced albumin denaturation at 0.5 uM after 20 mins by spectrophotometric method relative to control; how it was run: as §1
# Rattus norvegicus [6] = assay: Antiinflammatory activity in Wistar rat assessed as inhibition of carrageenan-induced paw edema at 10 mg/kg, po preincubated for 1 hr followed by carrageenan challenge measured at 3 hrs by plethysmometer relative to control
# How it was run: (§2)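 Adult male albino Wistar animals, 25−30 g, in groups of five, 25 ± 2 °C, 12 h light/dark. Oral dosing, with PBS vehicle for controls. One hour later, 0.1 mL of 1% carrageenan was injected subplantar into the left hind paw. Paw volume was read by plethysmometer at 1, 2, 3 and 4 h relative to pre-injection. % inhibition = [(D0 − Dt)/D0] × 100 versus control group mean at each time. Mean ± SD, n = 5, Student's test.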
# Rattus norvegicus [7] = assay: Antiinflammatory activity in Wistar rat assessed as inhibition of carrageenan-induced paw edema at 10 mg/kg, po preincubated for 1 hr followed by carrageenan challenge measured at 1 hr by plethysmometer relative to control; how it was run: as §2
# Rattus norvegicus [8] = assay: Antiinflammatory activity in Wistar rat assessed as inhibition of carrageenan-induced paw edema at 10 mg/kg, po preincubated for 1 hr followed by carrageenan challenge measured at 2 hrs by plethysmometer relative to control; how it was run: as §2
# Rattus norvegicus [9] = assay: Antiinflammatory activity in Wistar rat assessed as inhibition of carrageenan-induced paw edema at 10 mg/kg, po preincubated for 1 hr followed by carrageenan challenge measured at 4 hrs by plethysmometer relative to control; how it was run: as §2
SMILES,IC50 [1],inhibition [2],inhibition [3],inhibition [4],inhibition [5],inhibition in vivo at 10 mg/kg (Rattus norvegicus [6]),inhibition in vivo at 10 mg/kg (Rattus norvegicus [7]),inhibition in vivo at 10 mg/kg (Rattus norvegicus [8]),inhibition in vivo at 10 mg/kg (Rattus norvegicus [9])
C/C1=C/CCC2=C[C@@H](OC2=O)C(C)(C)/C=C\C1=O,23.8 µM,44.4%,22.6%,32.9%,15.5%,,,,
O=C(O)Cc1ccccc1Nc1c(Cl)cccc1Cl [DICLOFENAC SODIUM],4.14 µM,70.2%,31.8%,41.7%,22.6%,73.7%,64.9%,71.5%,78.6%
"COC(=O)/C1=C\CC(C)(C)/C=C/C(=O)C(C)CCC1 (single isomer, unassigned; (-))",220 µM,,16.7%,24.6%,8.73%,,,,

# From ChEMBL document CHEMBL4004796, “Exploring the Bioactive Terpenoid Content of an Algerian Plant of the Genus Pulicaria: The ent-Series of Asteriscunolides” (J Nat Prod, 2017)
